Experimental data from ChEMBL document CHEMBL1142431, “Benzodioxoles: novel cannabinoid-1 receptor inverse agonists for the treatment of obesity” (J Med Chem, 2008).
Values after ≈ are worked out from the molar mass of the structure shown. Active and inactive are the calls of the source. The calls are words filed in the database; no cut-off is given here.

How the values were obtained:
[1] = Selectivity for human CB1 receptor over P2X receptor
Homo sapiens [2] = species on record: Homo sapiens; assay: Selectivity for human CB1 receptor over human ORL1 receptor
[3] = Selectivity for human CB1 receptor over DAT
Homo sapiens [4] = species on record: Homo sapiens; assay: Selectivity for human CB1 receptor over human dopamine D3 receptor
Homo sapiens [5] = species on record: Homo sapiens; assay: Selectivity for human CB1 receptor over human NK1 receptor
Homo sapiens [6] = species on record: Homo sapiens; assay: Selectivity for human CB1 receptor over human vanilloid V1a receptor
[7] = Partition coefficient, log D at pH 6.5; assay type: physicochemical; settings: octanol/water
Homo sapiens [8] = species on record: Homo sapiens; assay: Selectivity for human CB1 receptor over human bradykinin B1 receptor
[9] = Selectivity for human CB1 receptor over histamine H3 receptor
Homo sapiens [10] = species on record: Homo sapiens; assay: Selectivity for human CB1 receptor over human adenosine A1 receptor
Cannabinoid receptor 1 [11] = target: T1, Cannabinoid receptor 1 (Homo sapiens, UniProt P21554); assay: Activity at human CB1R expressed in HEK293 cells assessed as intracellular cAMP level; assay type: functional, cell-based
T1 sequence (P21554 whole entry): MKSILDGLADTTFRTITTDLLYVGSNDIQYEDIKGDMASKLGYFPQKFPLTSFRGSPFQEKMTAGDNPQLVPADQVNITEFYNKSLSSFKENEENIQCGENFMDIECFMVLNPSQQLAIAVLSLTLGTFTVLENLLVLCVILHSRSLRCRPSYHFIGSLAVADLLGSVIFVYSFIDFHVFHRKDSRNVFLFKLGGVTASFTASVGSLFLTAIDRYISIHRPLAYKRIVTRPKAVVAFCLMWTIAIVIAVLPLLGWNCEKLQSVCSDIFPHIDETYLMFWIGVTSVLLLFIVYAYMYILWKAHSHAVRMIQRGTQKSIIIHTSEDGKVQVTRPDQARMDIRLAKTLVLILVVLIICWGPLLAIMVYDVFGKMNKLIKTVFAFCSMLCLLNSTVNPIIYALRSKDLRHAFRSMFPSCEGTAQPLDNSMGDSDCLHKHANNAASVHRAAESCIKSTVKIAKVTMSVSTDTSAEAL

Rattus norvegicus [12] = assay: Reduction in progression of body weight in diet-induced obesity Sprague-Dawley rat model at 3 mg/kg, po for 16 days; assay type: functional, organism-based; parameters: dose 3 mg/kg
In short: (§1)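 Obese Sprague-Dawley rats (HFD 10 weeks from 3 weeks old, selected as >2 SD above chow controls), n = 9 per group, gavage-adapted 3 days, then dosed daily by gavage at 5:00 p.m. for 16 days in water with 7.5% gelatine and 0.62% NaCl, 2 mL/kg; body weight and food intake recorded daily.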

[13] = Selectivity for human CB1 receptor over GABA receptor
Homo sapiens [14] = species on record: Homo sapiens; assay: Selectivity for human CB1 receptor over human adenosine A2A receptor
Rattus norvegicus [15] = assay: Reduction in body fat in po dosed diet-induced obesity Sprague-Dawley rat model; assay type: functional, organism-based
In short: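 Sprague-Dawley rats fed HFD from 3 weeks of age for 10 weeks; high responders (body weight exceeding chow controls by >2 SD) grouped n = 9. After 3 days gavage adaptation, daily oral dosing at 5:00 p.m. for 2 weeks in 7.5% gelatine/0.62% NaCl in water, 2 mL/kg. Fat and lean mass by MRI before and at end of treatment.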

[16] = Selectivity for human CB1 receptor over central imidazoline I2 receptor
Homo sapiens [17] = species on record: Homo sapiens; assay: Selectivity for human CB1 receptor over human NK2 receptor
[18] = Selectivity for human CB1 receptor over BZD receptor
Homo sapiens [19] = species on record: Homo sapiens; assay: Selectivity for human CB1 receptor over human vanilloid V2 receptor
Homo sapiens [20] = species on record: Homo sapiens; assay: Selectivity for human CB1 receptor over human NET
[21] = Selectivity for human CB1 receptor over GABA transporter
[22] = Selectivity for human CB1 receptor over L type calcium channel at DHP site
[23] = Selectivity for human CB1 receptor over adrenergic alpha-1 receptor
[24] = Selectivity for human CB1 receptor over kainate receptor
[25] = Selectivity for human CB1 receptor over NMDA receptor
[26] = Selectivity for human CB1 receptor over PCP receptor
[27] = Selectivity for human CB1 receptor over P2Y receptor
Homo sapiens [28] = species on record: Homo sapiens; assay: Selectivity for human CB1 receptor over human glucocorticoid receptor
[29] = Selectivity for human CB1 receptor over L type calcium channel at verapamil site
[30] = Selectivity for human CB1 receptor over TRH receptor
Homo sapiens [31] = species on record: Homo sapiens; assay: Selectivity for human CB1 receptor over human CCK1 receptor
Homo sapiens [32] = species on record: Homo sapiens; assay: Selectivity for human CB1 receptor over human dopamine D4.4 receptor
[33] = Selectivity for human CB1 receptor over AMPA receptor
[34] = Permeability from apical to basolateral side of human Caco-2 cell membrane; assay type: ADME, cell-based; settings: read-out: permeability
[35] = Solubility in fed state stimulated intestinal fluid at pH 6.6; assay type: physicochemical; settings: fed state simulated intestinal fluid
In short: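 Excess compound (about 1-2 mg) was placed in about […] of 50 mM fed-state simulated intestinal fluid at room temperature. Final pH was measured the next day, then samples were filtered and quantified by HPLC against a five-dilution calibration.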

Rattus norvegicus [36] = assay: Reduction in progression of body weight in diet-induced obesity Sprague-Dawley rat model at 1 mg/kg, po for 16 days; assay type: functional, organism-based; parameters: dose 1 mg/kg; in short: as §1
Liver microsomes [37] = assay: Clearance in human liver microsomes; assay type: ADME, Microsome; settings: microsomes
In short: (§2)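 Test compound at 2 µM incubated with liver microsomes (0.5 mg protein/mL) in 50 mM potassium phosphate pH 7.4 at 37 °C. Reaction started with an NADPH-generating system (glucose-6-phosphate 3.2 mM, NADP 2.6 mM, MgCl2 6.5 mM). Six samples over 30 min, quenched in methanol with internal standard, then LC-MS/MS for substrate depletion. CLint taken from the first-order decay, normalized to protein.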

[38] = Solubility in fasted state stimulated intestinal fluid at pH 6.5; assay type: physicochemical; settings: fasted state simulated intestinal fluid
Homo sapiens [39] = species on record: Homo sapiens; assay: Selectivity for human CB1 receptor over human LTD4 receptor
Homo sapiens [40] = species on record: Homo sapiens; assay: Selectivity for human CB1 receptor over human AT2 receptor
Homo sapiens [41] = species on record: Homo sapiens; assay: Selectivity for human CB1 receptor over human adrenergic beta-1 receptor
Homo sapiens [42] = species on record: Homo sapiens; assay: Selectivity for human CB1 receptor over human ETB receptor
Homo sapiens [43] = species on record: Homo sapiens; assay: Selectivity for human CB1 receptor over human MC4 receptor
Homo sapiens [44] = species on record: Homo sapiens; assay: Selectivity for human CB1 receptor over human ETA receptor
[45] = Selectivity for human CB1 receptor over neuropeptide Y receptor
Homo sapiens [46] = species on record: Homo sapiens; assay: Selectivity for human CB1 receptor over human bradykinin B2 receptor
[47] = Selectivity for human CB1 receptor over histamine H1 receptor
[48] = Selectivity for human CB1 receptor over adrenergic alpha-2 receptor
[49] = Selectivity for human CB1 receptor over 5HTT
Homo sapiens [50] = species on record: Homo sapiens; assay: Selectivity for human CB1 receptor over human adenosine A3 receptor
[51] = Selectivity for human CB1 receptor over peripheral imidazoline I1 receptor
Cannabinoid receptor 1 [52] = target: T1, Cannabinoid receptor 1; assay: biochemical; assay type: cell-based, HEK293
[53] = Selectivity for human CB1 receptor over SK1 calcium channel
Liver microsomes [54] = assay: Clearance in rat liver microsomes; assay type: ADME, Microsome; settings: microsomes; in short: as §2
Homo sapiens [55] = species on record: Homo sapiens; assay: Selectivity for human CB1 receptor over human dopamine D1 receptor
[56] = Selectivity for human CB1 receptor over CRF1 receptor
Homo sapiens [57] = species on record: Homo sapiens; assay: Selectivity for human CB1 receptor over human AT1 receptor
[58] = Selectivity for human CB1 receptor over 5HT receptor
Homo sapiens [59] = species on record: Homo sapiens; assay: Selectivity for human CB1 receptor over human NK3 receptor
[60] = Selectivity for human CB1 receptor over sodium channel
[61] = Selectivity for human CB1 receptor over L type calcium channel at diltiazem site
[62] = Aqueous solubility at pH 6.5 by lyophilisation solubility assay; assay type: physicochemical
In short: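 Duplicate samples from 10 mM DMSO stock; DMSO evaporated 1 h, residue taken up in 50 mM phosphate buffer pH 6.5, stirred 1 h, shaken 2 h, left overnight. Filtrate and 1/10 dilution read by direct UV or HPLC-UV against four-point calibration; range for MW 500 0-666 µg/mL; >80% dissolved reported as greater-than.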

[63] = Selectivity for human CB1 receptor over androgen receptor

In the case of `O=C(c1cc2c(cc1F)O[C@](c1ccc(F)cc1)(c1ccc(Cl)cc1Cl)O2)N1CCOCC1`, the Selectivity ratio [1] is reported as 300, the Selectivity ratio (Homo sapiens [2]) is reported as 300 and the Selectivity ratio [3] is reported as 300. The Selectivity ratio (Homo sapiens [4]) was 300, the Selectivity ratio (Homo sapiens [5]) was 300 and the Selectivity ratio (Homo sapiens [6]) was 300. The logD [7] was > 4, the Selectivity ratio (Homo sapiens [8]) was 300 and the Selectivity ratio [9] was 300. The Selectivity ratio (Homo sapiens [10]) was 300, the EC50 (Cannabinoid receptor 1 [11]) was 8 nM and the Activity (Rattus norvegicus [12]) was “Active”. For the same compound, the Selectivity ratio [13] was 300, the Selectivity ratio (Homo sapiens [14]) was 300 and the Activity (Rattus norvegicus [15]) was “Active”. For the same compound, the Selectivity ratio [16] was 300, the Selectivity ratio (Homo sapiens [17]) was 300 and the Selectivity ratio [18] was 300. The Selectivity ratio (Homo sapiens [19]) was 300, the Selectivity ratio (Homo sapiens [20]) was 300 and the Selectivity ratio [21] was 300. It also gave a Selectivity ratio [22] of 300, a Selectivity ratio [23] of 300 and a Selectivity ratio [24] of 300. For the same compound, the Selectivity ratio [25] was 300, the Selectivity ratio [26] was 300 and the Selectivity ratio [27] was 300. It also gave a Selectivity ratio (Homo sapiens [28]) of 300, a Selectivity ratio [29] of 300 and a Selectivity ratio [30] of 300. It also gave a Selectivity ratio (Homo sapiens [31]) of 300, a Selectivity ratio (Homo sapiens [32]) of 300 and a Selectivity ratio [33] of 300. For the same compound, the Papp A→B [34] was 10.6 ×10⁻⁶ cm/s, the solubility [35] was 445 µg/mL (≈ 904 µM) and the Activity (Rattus norvegicus [36]) was “Active”. It also gave a clearance (Liver microsomes [37]) of 11 µL/min/mg, a solubility [38] of 129 µg/mL (≈ 262 µM) and a Selectivity ratio (Homo sapiens [39]) of 300. For the same compound, the Selectivity ratio (Homo sapiens [40]) was 300, the Selectivity ratio (Homo sapiens [41]) was 300 and the Selectivity ratio (Homo sapiens [42]) was 300. The Selectivity ratio (Homo sapiens [43]) was 300, the Selectivity ratio (Homo sapiens [44]) was 300 and the Selectivity ratio [45] was 300. The Selectivity ratio (Homo sapiens [46]) was 300, the Selectivity ratio [47] was 300 and the Selectivity ratio [48] was 300. The Selectivity ratio [49] was 300, the Selectivity ratio (Homo sapiens [50]) was 300 and the Selectivity ratio [51] was 300. It also gave a Ki (Cannabinoid receptor 1 [52]) of 3.3 nM, a Selectivity ratio [53] of 300 and a clearance (Liver microsomes [54]) of 27 µL/min/mg. For the same compound, the Selectivity ratio (Homo sapiens [55]) was 300, the Selectivity ratio [56] was 300 and the Selectivity ratio (Homo sapiens [57]) was 300. It also gave a Selectivity ratio [58] of 300, a Selectivity ratio (Homo sapiens [59]) of 300 and a Selectivity ratio [60] of 300. The Selectivity ratio [61] was 300, the solubility [62] was < 1 µg/mL and the Selectivity ratio [63] was 300.
